ChEMBL document CHEMBL5058577, “EUbOPEN Chemogenomics Library 2 (Multiplex)” (2022)

Tested on: U2OS
Assay: Multiplex assay against U2OS
Assay type: toxicity, cell-based
Details: human
Method in brief: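 Live cells carried four stains from seeding: Hoechst33342, BioTracker Green Microtubule Cytoskeleton Dye, MitoTracker Red and Annexin V Alexa Fluor 680. They were imaged on a CQ1 microscope at 37°C and 5% CO2 after compound addition. Using CellPathfinder machine-learning gating, cells were split into Hoechst high-intensity objects or normal cells, normal cells into healthy, pyknosed or fragmented nuclei, and pyknosed cells into mitotic or apoptotic; tubulin, mitochondrial-mass and membrane-permeability phenotypes are per cents of healthy-nucleus cells.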

[1] = 12 h, 1 µM, compound concentration 1 uM, replicate 1
[2] = 12 h, 1 µM, compound concentration 1 uM, replicate 2
[3] = 12 h, 10 µM, compound concentration 10 uM, replicate 1
[4] = 12 h, 10 µM, compound concentration 10 uM, replicate 2
[5] = 24 h, 1 µM, compound concentration 1 uM, replicate 1
[6] = 24 h, 1 µM, compound concentration 1 uM, replicate 2
[7] = 24 h, 10 µM, compound concentration 10 uM, replicate 1
[8] = 24 h, 10 µM, compound concentration 10 uM, replicate 2
[9] = 48 h, 1 µM, compound concentration 1 uM, replicate 1
[10] = 48 h, 1 µM, compound concentration 1 uM, replicate 2
[11] = 48 h, 10 µM, compound concentration 10 uM, replicate 1
[12] = 48 h, 10 µM, compound concentration 10 uM, replicate 2

CC(C)COc1ccc(CNC(=O)N(Cc2ccc(F)cc2)C2CCN(C)CC2)cc1 [PIMAVANSERIN]
Population Apoptotic (%) [1]: 84% | Population Fragmented Nuclei (%) [1]: 23% | Population Healthy Nuclei (%) [1]: 67% | Population Hoechst High Intensity Objects (%) [1]: 2% | Population Membrane Permeable-Phenotype (%) [1]: 6% | Population Mitochondria Different-Phenotype (%) [1]: 3% | Population Mitotic Cells (%) [1]: 16% | Population Normal (%) [1]: 97% | Population Pyknosed Nuclei (%) [1]: 9% | Population Tubulin-Different-Phenotype (%) [1]: 5% | Total Cell Count [1]: 265 | Population Apoptotic (%) [2]: 100% | Population Fragmented Nuclei (%) [2]: 11% | Population Healthy Nuclei (%) [2]: 80% | Population Hoechst High Intensity Objects (%) [2]: 0% | Population Mitochondria Different-Phenotype (%) [2]: 4% | Population Mitotic Cells (%) [2]: 0% | Population Normal (%) [2]: 99% | Population Pyknosed Nuclei (%) [2]: 7% | Population Tubulin-Different-Phenotype (%) [2]: 6% | Total Cell Count [2]: 136 | Population Apoptotic (%) [3]: 67% | Population Fragmented Nuclei (%) [3]: 23% | Population Healthy Nuclei (%) [3]: 48% | Population Hoechst High Intensity Objects (%) [3]: 5% | Population Membrane Permeable-Phenotype (%) [3]: 48% | Population Mitochondria Different-Phenotype (%) [3]: 73% | Population Mitotic Cells (%) [3]: 32% | Population Normal (%) [3]: 94% | Population Pyknosed Nuclei (%) [3]: 27% | Population Tubulin-Different-Phenotype (%) [3]: 77% | Total Cell Count [3]: 202 | Population Apoptotic (%) [4]: 71% | Population Fragmented Nuclei (%) [4]: 18% | Population Healthy Nuclei (%) [4]: 54% | Population Hoechst High Intensity Objects (%) [4]: 4% | Population Membrane Permeable-Phenotype (%) [4]: 26% | Population Mitochondria Different-Phenotype (%) [4]: 70% | Population Mitotic Cells (%) [4]: 28% | Population Normal (%) [4]: 95% | Population Pyknosed Nuclei (%) [4]: 26% | Population Tubulin-Different-Phenotype (%) [4]: 52% | Total Cell Count [4]: 124 | Population Apoptotic (%) [5]: 92% | Population Fragmented Nuclei (%) [5]: 22% | Population Healthy Nuclei (%) [5]: 67% | Population Hoechst High Intensity Objects (%) [5]: 2% | Population Membrane Permeable-Phenotype (%) [5]: 10% | Population Mitochondria Different-Phenotype (%) [5]: 4% | Population Mitotic Cells (%) [5]: 7% | Population Normal (%) [5]: 97% | Population Pyknosed Nuclei (%) [5]: 9% | Population Tubulin-Different-Phenotype (%) [5]: 6% | Total Cell Count [5]: 294 | Population Apoptotic (%) [6]: 78% | Population Fragmented Nuclei (%) [6]: 11% | Population Healthy Nuclei (%) [6]: 80% | Population Hoechst High Intensity Objects (%) [6]: 1% | Population Membrane Permeable-Phenotype (%) [6]: 11% | Population Mitochondria Different-Phenotype (%) [6]: 8% | Population Mitotic Cells (%) [6]: 21% | Population Normal (%) [6]: 98% | Population Pyknosed Nuclei (%) [6]: 8% | Total Cell Count [6]: 163 | Population Apoptotic (%) [7]: 88% | Population Fragmented Nuclei (%) [7]: 28% | Population Healthy Nuclei (%) [7]: 40% | Population Hoechst High Intensity Objects (%) [7]: 10% | Population Membrane Permeable-Phenotype (%) [7]: 32% | Population Mitochondria Different-Phenotype (%) [7]: 67% | Population Mitotic Cells (%) [7]: 11% | Population Normal (%) [7]: 89% | Population Pyknosed Nuclei (%) [7]: 31% | Population Tubulin-Different-Phenotype (%) [7]: 49% | Total Cell Count [7]: 214 | Population Apoptotic (%) [8]: 79% | Population Fragmented Nuclei (%) [8]: 16% | Population Healthy Nuclei (%) [8]: 50% | Population Hoechst High Intensity Objects (%) [8]: 3% | Population Membrane Permeable-Phenotype (%) [8]: 30% | Population Mitochondria Different-Phenotype (%) [8]: 75% | Population Mitotic Cells (%) [8]: 20% | Population Normal (%) [8]: 96% | Population Pyknosed Nuclei (%) [8]: 33% | Total Cell Count [8]: 135 | Population Apoptotic (%) [9]: 87% | Population Fragmented Nuclei (%) [9]: 19% | Population Healthy Nuclei (%) [9]: 68% | Population Hoechst High Intensity Objects (%) [9]: 2% | Population Membrane Permeable-Phenotype (%) [9]: 6% | Population Mitochondria Different-Phenotype (%) [9]: 5% | Population Mitotic Cells (%) [9]: 12% | Population Normal (%) [9]: 97% | Population Pyknosed Nuclei (%) [9]: 12% | Population Tubulin-Different-Phenotype (%) [9]: 4% | Total Cell Count [9]: 393 | Population Apoptotic (%) [10]: 92% | Population Fragmented Nuclei (%) [10]: 12% | Population Healthy Nuclei (%) [10]: 76% | Population Hoechst High Intensity Objects (%) [10]: 1% | Population Membrane Permeable-Phenotype (%) [10]: 5% | Population Mitotic Cells (%) [10]: 7% | Population Normal (%) [10]: 98% | Population Pyknosed Nuclei (%) [10]: 11% | Population Tubulin-Different-Phenotype (%) [10]: 2% | Total Cell Count [10]: 234 | Population Apoptotic (%) [11]: 98% | Population Fragmented Nuclei (%) [11]: 38% | Population Healthy Nuclei (%) [11]: 19% | Population Hoechst High Intensity Objects (%) [11]: 13% | Population Membrane Permeable-Phenotype (%) [11]: 40% | Population Mitochondria Different-Phenotype (%) [11]: 56% | Population Mitotic Cells (%) [11]: 1% | Population Normal (%) [11]: 86% | Population Pyknosed Nuclei (%) [11]: 42% | Population Tubulin-Different-Phenotype (%) [11]: 54% | Total Cell Count [11]: 222 | Population Apoptotic (%) [12]: 95% | Population Healthy Nuclei (%) [12]: 15% | Population Hoechst High Intensity Objects (%) [12]: 8% | Population Membrane Permeable-Phenotype (%) [12]: 66% | Population Mitochondria Different-Phenotype (%) [12]: 80% | Population Mitotic Cells (%) [12]: 4% | Population Normal (%) [12]: 91% | Population Pyknosed Nuclei (%) [12]: 45% | Population Tubulin-Different-Phenotype (%) [12]: 71% | Total Cell Count [12]: 146
